From ChEMBL document CHEMBL1147211, “Synthetic N-pyridinyl(methyl)-indol-3-ylpropanamides as new potential immunosuppressive agents” (Eur J Med Chem, 2007)
Calls of active or inactive are those of the source. No cut-off for these calls is given here.

How the values were obtained:
[1] = (§1) Antiproliferative activity against ConA-stimulated mouse splenocytes at 90 uM after 72 hrs by MTT assay; format: functional; conditions: Splenocyte
Outline: (§2)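 Spleens pooled from two 8-week-old female C57BL/6 mice were homogenized in HBSS, and red cells were lysed with 20 mM Tris-HCl/140 mM NH4Cl. Cells were seeded at 1.5×10^5/well and stimulated with 1 ug/mL ConA plus compound in complete RPMI with 50 µM mercaptoethanol, at 37 °C and 5% CO2 for 72 h. Read-out was MTT for 4 h and OD at 570 nm, in sextuplicate. Inhibition was calculated as (OD control − OD treated)/OD control × 100.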

[2] = (§3) Antiproliferative activity against ConA-stimulated mouse splenocytes at 30 uM after 72 hrs by MTT assay; format: functional; conditions: Splenocyte; outline: as §2
Splenocyte [3] = assay: as §1; format: functional; outline: as §2
Splenocyte [4] = assay: as §3; format: functional; outline: as §2
[5] = Cytotoxicity assessed as cell viability of ConA-stimulated mouse splenocytes at 100 uM after 48 hrs by MTT assay
Mus musculus = assay: Inhibition of DTH foot-pad swelling in orally dosed BALB/C mouse after 5 days; format: functional
Outline: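 Female BALB/c mice, 8–9 weeks old and five per group, were primed i.v. with 5×10^6 SRBC in PBS. Compound in olive oil was given orally once daily for five days, from priming until challenge. On day 4, 3–4×10^8 SRBC were injected into the right hind footpad and PBS into the left. Footpad swelling difference was measured 24 h later, and inhibition was expressed relative to control mice.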

[6] = Antiproliferative activity against PHA-stimulated human peripheral blood lymphocytes assessed as [3H]thymidine uptake after 48 hrs; format: functional; conditions: PBL
Outline: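 Human PBL from healthy donors were isolated by Ficoll-Hypaque and seeded at 1×10^5/well. They were stimulated with 0.3 µg/mL PHA plus compound (6.25–100 µM; DMSO stock diluted in complete RPMI) at 37 °C and 5% CO2 for 48 h. [3H]thymidine (1 µCi/well) was added for the last 6–8 h, and uptake was counted by beta counter, in sextuplicate. Values are mean ± SEM of three independent experiments.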

Splenocyte [7] = assay: Inhibition of mitogen dependent T cell proliferation in mouse splenocytes; format: functional, cell-based; outline: as §2

Compound	inhibition at 90 µM [1] [%]	inhibition at 30 µM [2] [%]	Activity (Splenocyte [3])	Activity (Splenocyte [4])	other results
Cn1cc(CCC(=O)NCc2cccnc2)c2cc(Cl)ccc21	37	22	–	–	–
O=C(CCc1cn(Cc2ccccc2)c2ccccc12)Nc1ccncc1	–	–	inactive	inactive	–
Cc1cc(C)nc(NC(=O)CCc2cn(Cc3ccc(Cl)cc3)c3ccccc23)c1	–	–	inactive	inactive	–
Cc1cc(C)nc(NC(=O)CCc2cn(Cc3ccccc3)c3ccccc23)c1	–	–	inactive	inactive	–
O=C(CCc1c[nH]c2ccccc12)NCc1cccnc1	38	38	–	–	–
O=C(CCc1cn(Cc2ccccc2)c2ccccc12)NCc1cccnc1	38	20	–	–	–
O=C(CCc1cn(Cc2ccc(Cl)cc2)c2ccc(Cl)cc12)NCc1cccnc1	–	–	inactive	inactive	–
O=C(CCc1cn(Cc2ccc(Cl)cc2)c2ccccc12)Nc1ccncc1	87	19	–	–	Cell viability [5]: 95%; Inhibition (Mus musculus): 69%; IC50 [6]: 25 µM; IC50 (Splenocyte [7]): 17 µM
Cc1cc(C)nc(NC(=O)CCc2c[nH]c3ccccc23)c1	76	22	–	–	–
Cn1cc(CCC(=O)Nc2ccncc2)c2cc(Cl)ccc21	–	–	inactive	inactive	–
O=C(CCc1c[nH]c2ccccc12)Nc1ccncc1	–	–	inactive	inactive	–
Cc1cc(C)nc(NC(=O)CCc2cn(Cc3ccc(Cl)cc3)c3ccc(Cl)cc23)c1	–	–	inactive	inactive	–
O=C(CCc1cn(Cc2ccc(Cl)cc2)c2ccccc12)NCc1cccnc1	55	27	–	–	–
